Source: the array DNA melting data of Ke et al. (doi:10.1101/2024.01.08.574731)

Key:
[1] = folding enthalpy; higher = less favourable; fluorescence melt of hairpins on a sequencing array, two-state fit; settings: sodium 0.088 M
Summary of the method: (§1)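 Folding enthalpy and melting temperature were estimated with bootstrapped two-state fits and combined across four replicates by inverse-variance weighting, with fitted temperatures raised by 9.35 °C to match UV melts. The data were Cy3 fluorescence of library hairpins, with annealed Cy3 and quencher oligos, on a sequenced MiSeq flow cell in 50 mM Na-HEPES pH 8.0, 25 mM NaCl, imaged in 2.5 °C steps up to 60 °C and normalised to pre-quench Cy3 and control constructs.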

[2] = melting temperature; fluorescence melt of hairpins on a sequencing array, two-state fit, raised by 9.35 °C to match UV melts; settings: sodium 0.088 M
Summary of the method: as §1

Row | Sequence | folding enthalpy [1] [kcal/mol] | Tm [2] [°C]
1 | GTTGCTGGAAACAGCGAC ((.((((....)))).)) | -39.6 | 54.3
2 | GCTCGCGAAAGCGGTAGC ((((((....)))..))) | -15.4 | 51
3 | GATCAATCAATTGATC ((((((....)))))) | -36 | 45
4 | GAACAAGGAAACTTGCTC ((.((((....)))).)) | -19.4 | 29.4
5 | GATCTGTTTCCAGATC ((((((....)))))) | -34.9 | 49.3
6 | GCGCCGTCGAAAGACCGC (((..(((....)))))) | -23.1 | 50.8
7 | GGTACCGAAAGGTACACC ((((((....)))..))) | -9.32 | 51.7
8 | GCGTATGGAAACGTATGC ((.((.(....).)).)) | -26.1 | 34.8
9 | GCGAACGAAAGTTCACGC ((((((....)))..))) | -22.9 | 48.9
10 | GGGGAGGGAAACCTCCTC (.(((((....))))).) | -15.6 | 53.4
11 | GATCACTTGGTGATC ((((((...)))))) | -37.5 | 59.1
12 | GATCGAGGGCTCGATC ((((((....)))))) | -46.3 | 53.5
13 | GACCAGCGAAAGCTTGTC (((.(((....))).))) | -24 | 47.8
14 | GCCGCGCGAAAGCTCCGC ((.(.((....)).).)) | -7.61 | 33.2
15 | GCAATCGAAAGATGTTGC ((((((....)))..))) | -15.9 | 34.6
16 | GCGTGACCGAAAGGTCGC (((..(((....)))))) | -10.1 | 51.6
17 | GAGAAGGCGAAAGCCCTC (((..(((....)))))) | -10.5 | 37.2
18 | GAGTGCGAAAGCACCCTC ((((((....)))..))) | -10.4 | 45.1
19 | GAACCGGGAAACTGGTTC (((((.(....).))))) | -41.7 | 51.4

Row | Sequence | folding enthalpy [1] [kcal/mol] | Tm [2] [°C]
20 | GCTCGCGAAAGCGATAGC ((((((....)))..))) | -14.4 | 50.3
21 | GGGTTCGAAAGAACTCCC ((((((....)))..))) | -13.5 | 46.5
22 | GCGAAAGCTCGC ((((....)))) | -11 | 56.8
23 | GCACGGTCGAAAGACTGC (((..(((....)))))) | -13.9 | 39.4
24 | GCTCGAGAAATCGAGC ((((((....)))))) | -37.4 | 66.5
25 | CGGTACGGAAACGTTCCG (((.(((....))).))) | -32.4 | 49.8
26 | GCAAGGGGAAACTCTTGC (((((.(....).))))) | -45.3 | 50.1
27 | GCTTGCACGAAAGTGAGC (((..(((....)))))) | -17.3 | 44.4
28 | GATCAGTGGGCTGATC ((((((....)))))) | -48.6 | 54.4
29 | GAAGGTGGAAACACCTCC (.(((((....))))).) | -12.3 | 40.8
30 | GATCTCTACAGAGATC ((((((....)))))) | -45.2 | 55.8
31 | GCTTGGGAAACCAAGC ((((((....)))))) | -35.7 | 62.7
32 | GGACGACGAAAGTCCTCC (((.(((....))).))) | -19.4 | 45.4
33 | GTTTCCGAAAGGATCAAC ((((((....)))..))) | -11.2 | 22.4
34 | ACTTTGAAAAAAGT (((((....))))) | -8.08 | 30.6
35 | GCGCCGCCGAAAGGCCGC (((..(((....)))))) | -15.2 | 56.3
36 | GCCATGGGAAACTATGGC (((((.(....).))))) | -37.4 | 52.5
37 | GAATGAGGAAACTCATTC (((((((....))))))) | -37.3 | 52.8
38 | GGCACCCGAAAGGGAGCC (((.(((....))).))) | -32.6 | 68.6
